{"data": "Experimental data gathered from unrelated publications", "Tspo": "Translocator protein (Tspo, Rattus norvegicus, UniProt P16257)", "GLP2R": "Glucagon-like peptide 2 receptor (GLP2R, Homo sapiens, UniProt O95838)", "Melanocortin receptor 4": "Melanocortin receptor 4 (Mus musculus, UniProt P56450)"}
{"Structure (SMILES)": "CNc1nc(C#Cc2ccccc2)nc2c1ncn2[C@H]1[C@H](O)[C@H](O)[C@@H]2C[C@@H]21", "target": "Tspo", "test": "ligand displacement, radioligand", "endpoint": "Ki", "value": "> 10 µM"}
{"Structure (SMILES)": "CC[C@H](C)[C@H](NC(=O)[C@H](CC(=O)O)NC(=O)[C@H](CO)NC(=O)[C@@H](NC(=O)[C@H](Cc1ccccc1)NC(=O)[C@@H](NC(=O)CNC(=O)[C@H](CC(=O)O)NC(=O)[C@H](C)NC(=O)[C@@H](N)Cc1c[nH]cn1)[C@@H](C)O)[C@@H](C)O)C(=O)N[C@@H](CC(N)=O)C(=O)N[C@@H](CCCCN)C(=O)N[C@H](C(=O)N[C@@H](CC(C)C)C(=O)N[C@@H](CC(=O)O)C(=O)N[C@@H](CC(=O)O)C(=O)N[C@@H](CCSC)C(=O)N[C@@H](C)C(=O)N[C@@H](C)C(=O)N[C@@H](CCCCN)C(=O)N[C@@H](CCC(=O)O)C(=O)N[C@@H](Cc1ccccc1)C(=O)N[C@@H](CC(C)C)C(=O)N[C@@H](CCCCN)C(=O)N[C@@H](Cc1c[nH]c2ccccc12)C(=O)N[C@@H](CC(C)C)C(=O)N[C@H](C(=O)N[C@@H](CC(N)=O)C(=O)N[C@H](C(=O)N[C@@H](CCCCN)C(=O)N[C@H](C(=O)N[C@H](C(=O)N[C@@H](CCC(N)=O)C(=O)O)[C@@H](C)O)C(C)C)[C@@H](C)O)[C@@H](C)CC)[C@@H](C)CC", "target": "GLP2R", "test": "reporter gene, agonist, luciferase", "endpoint": "EC50", "value": "0.033 µM"}
{"Structure (SMILES)": "N=C(N)NCCC[C@H](NC(=O)[C@@H](N)CC(=O)O)C(=O)N[C@@H](Cc1ccccc1)C(=O)O", "target": "Melanocortin receptor 4", "test": "reporter gene, agonist", "endpoint": "EC50", "value": "> 100 µM"}
{"Structure (SMILES)": "CCOC(=O)[C@@]12C[C@@H]1[C@@H](n1ccc3c(NC)nc(I)nc31)[C@H](O)[C@@H]2O", "target": "Tspo", "test": "ligand displacement, radioligand", "endpoint": "Ki", "value": "> 10 µM"}
{"Structure (SMILES)": "CSCC[C@H](NC(=O)[C@@H](NC(=O)[C@@H](N)Cc1ccc(O)cc1)C(C)C)C(=O)NCC(=O)O", "target": "Melanocortin receptor 4", "test": "reporter gene, agonist", "endpoint": "EC50", "value": "> 100 µM"}
{"Structure (SMILES)": "O=C(Nc1ccncc1)c1cn(Cc2ccc(Cl)c(Cl)c2)c(=O)c2cnn(C3CCNCC3)c12", "target": "Fascin (FSCN1, Homo sapiens, UniProt Q16658)", "test": "binding, ITC", "endpoint": "Kd", "value": "0.045 µM"}
{"Structure (SMILES)": "CCOC(=O)[C@@]12C[C@@H]1[C@@H](n1ccc3c(NC4CC4)nc(C#Cc4ccccc4)nc31)[C@H](O)[C@@H]2O", "target": "Tspo", "test": "ligand displacement, radioligand", "endpoint": "Ki", "value": "> 10 µM"}
{"Structure (SMILES)": "O=C(O)CC(=O)C(=O)O", "target": "L-lactate dehydrogenase A chain (LDHA, Homo sapiens, UniProt P00338)", "test": "binding, fluorescence", "endpoint": "Kd", "value": "642 µM"}
{"Structure (SMILES)": "CNc1nc(C#Cc2ccc(Cl)s2)nc2c1ncn2[C@H]1[C@H](O)[C@H](O)[C@]2(C(=O)OCCc3ccccc3)C[C@H]12", "target": "Tspo", "test": "ligand displacement, radioligand", "endpoint": "Ki", "value": "> 10 µM"}
{"Structure (SMILES)": "CSCC[C@H](NC(=O)[C@@H](NC(=O)[C@@H](N)Cc1ccc(O)cc1)C(C)C)C(=O)NCC(=O)N[C@@H](Cc1c[nH]cn1)C(=O)N[C@@H](Cc1ccccc1)C(=O)O", "target": "Melanocortin receptor 4", "test": "reporter gene, agonist", "endpoint": "EC50", "value": "> 100 µM"}
{"Structure (SMILES)": "Cc1cnc(-c2ccc(-c3ccc(NC(=O)Nc4c(F)cc(F)cc4F)cc3F)c3c2C(=O)NC3)[nH]1", "target": "High affinity nerve growth factor receptor (NTRK1, Homo sapiens, UniProt P04629)", "test": "binding, competition with immobilised ligand", "endpoint": "Kd", "value": "0.001 µM"}
{"Structure (SMILES)": "N=C(N)NCCC[C@H](NC(=O)[C@H](CC(=O)O)NC(=O)[C@H](Cc1c[nH]c2ccccc12)NC(=O)[C@H](CCCNC(=N)N)NC(=O)[C@H](Cc1ccccc1)NC(=O)[C@@H](N)Cc1c[nH]cn1)C(=O)N[C@@H](Cc1ccccc1)C(=O)NCC(=O)O", "target": "Melanocortin receptor 4", "test": "reporter gene, agonist", "endpoint": "EC50", "value": "8.38 µM"}
{"Structure (SMILES)": "CNc1nc(C#Cc2ccc(Cl)s2)nc2c1ncn2[C@H]1[C@H](O)[C@H](O)[C@]2(C(=O)O)C[C@H]12", "target": "Tspo", "test": "ligand displacement, radioligand", "endpoint": "Ki", "value": "> 10 µM"}
{"Structure (SMILES)": "CC[C@H](C)[C@H](NC(=O)[C@H](CO)NC(=O)[C@H](Cc1ccc(O)cc1)NC(=O)[C@H](CC(=O)O)NC(=O)[C@H](CO)NC(=O)[C@@H](NC(=O)[C@H](Cc1ccccc1)NC(=O)[C@@H](NC(=O)CNC(=O)[C@H](CCC(=O)O)NC(=O)[C@H](C)NC(=O)[C@@H](N)Cc1ccc(O)cc1)[C@@H](C)O)[C@@H](C)CC)C(=O)N[C@@H](C)C(=O)N[C@@H](CCSC)C(=O)N[C@@H](CC(=O)O)C(=O)N[C@@H](CCCCN)C(=O)N[C@H](C(=O)N[C@@H](Cc1c[nH]cn1)C(=O)N[C@@H](CCC(N)=O)C(=O)N[C@@H](CCC(N)=O)C(=O)N[C@@H](CC(=O)O)C(=O)N[C@@H](Cc1ccccc1)C(=O)N[C@H](C(=O)N[C@@H](CC(N)=O)C(=O)N[C@@H](Cc1c[nH]c2ccccc12)C(=O)N[C@@H](CC(C)C)C(=O)N[C@@H](CC(C)C)C(=O)N[C@@H](C)C(=O)N[C@@H](CCC(N)=O)C(=O)N[C@@H](CCCCN)C(=O)NCC(=O)N[C@@H](CCCCN)C(=O)N[C@@H](CCCCN)C(=O)N[C@@H](CC(N)=O)C(=O)N[C@@H](CC(=O)O)C(=O)N[C@@H](Cc1c[nH]c2ccccc12)C(=O)N[C@@H](CCCCN)C(=O)N[C@@H](Cc1c[nH]cn1)C(=O)N[C@@H](CC(N)=O)C(=O)N[C@H](C(=O)N[C@H](C(=O)N[C@@H](CCC(N)=O)C(=O)O)[C@@H](C)O)[C@@H](C)CC)C(C)C)[C@@H](C)CC", "target": "GLP2R", "test": "reporter gene, agonist, luciferase", "endpoint": "EC50", "value": "> 1 µM"}
{"Structure (SMILES)": "O=C(OC[C@H]1O[C@@H](OC(=O)c2cc(O)c(O)c(OC(=O)c3cc(O)c(O)c(O)c3)c2)[C@H](OC(=O)c2cc(O)c(O)c(OC(=O)c3cc(O)c(O)c(O)c3)c2)[C@@H](OC(=O)c2cc(O)c(O)c(OC(=O)c3cc(O)c(O)c(O)c3)c2)[C@@H]1OC(=O)c1cc(O)c(O)c(OC(=O)c2cc(O)c(O)c(O)c2)c1)c1cc(O)c(O)c(OC(=O)c2cc(O)c(O)c(O)c2)c1", "target": "Replicase polyprotein 1ab, main protease (rep, Severe acute respiratory syndrome coronavirus 2, UniProt P0DTD1)", "test": "binding, SPR", "endpoint": "Kd", "value": "1.1 µM"}
